Assay results as given in ChEMBL document CHEMBL4049392, “New azole derivatives showing antimicrobial effects and their mechanism of antifungal activity by molecular modeling studies” (Eur J Med Chem, 2017).
≈ marks a conversion by molar mass, not a printed value.

What was measured:
[1] = test system: Escherichia coli; assay: Antibacterial activity against Escherichia coli ATCC 25922 after 18 to 24 hrs by broth microdilution method; type: functional
Summary of the method: (§1)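 CLSI broth microdilution in Mueller Hinton broth, with inoculum from 24 h Mueller Hinton agar subcultures, final about 5 10^5 cfu/mL. Compounds were dissolved in DMSO and tested as twofold dilutions in wells. Plates were incubated at 35 °C for 18–24 h. MIC was read as the lowest concentration completely inhibiting visible growth. Ciprofloxacin was the reference.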

[2] = test system: Pseudomonas aeruginosa; assay: Antibacterial activity against Pseudomonas aeruginosa ATCC 27853 after 18 to 24 hrs by broth microdilution method; type: functional; summary of the method: as §1
[3] = test system: Candida parapsilosis; assay: Anti-fungal activity against Candida parapsilosis ATCC 90018 after 48 hrs by broth microdilution method; type: functional; details: Lodderomyces parapsilosis, ATCC 90018, 48 h
Summary of the method: (§2)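 CLSI broth microdilution in RPMI 1640 (with glutamine, without bicarbonate) buffered to pH 7.0 with MOPS. Inoculum was prepared from 24 h Sabouraud dextrose agar subcultures, final 0.5 to 2.5 10^3 cfu/mL. Twofold dilutions were made from DMSO stocks. Incubated 35 °C for 48 h. MIC was the lowest concentration with no visible growth; for the fluconazole reference, MIC was taken at about 80% growth inhibition versus control.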

[4] = test system: Enterococcus faecalis; assay: Antibacterial activity against Enterococcus faecalis ATCC 29212 after 18 to 24 hrs by broth microdilution method; type: functional; summary of the method: as §1
[5] = test system: Staphylococcus aureus; assay: Antibacterial activity against Staphylococcus aureus ATCC 29213 after 18 to 24 hrs by broth microdilution method; type: functional; summary of the method: as §1
[6] = test system: Candida albicans; assay: Anti-fungal activity against Candida albicans ATCC 90028 after 48 hrs by broth microdilution method; type: functional; details: ATCC 90028, 48 h; summary of the method: as §2
[7] = test system: Pichia kudriavzevii; assay: Anti-fungal activity against Candida krusei ATCC 6258 after 48 hrs by broth microdilution method; type: functional; details: ATCC 6258, 48 h; summary of the method: as §2
[8] = Cytotoxicity against human U937 cells assessed as cell viability at 10 to 100 ug/ml after 48 hrs by MTT assay relative to control; type: cell-based, U-937; details: read-out: Activity
Summary of the method: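 U937 human monocytic cells, 4 10^3 per well in RPMI-1640 with 10% FBS, L-glutamine, penicillin and streptomycin, at 37 °C and 5% CO2. Compounds in DMSO were added at five final concentrations for 48 h, in triplicate. MTT was added for 4 h, formazan was dissolved overnight in SDS/23% DMF, and OD was read at 570 nm. Results are % reduction in viable cells versus control.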

[9] = test system: Nakaseomyces glabratus; assay: Anti-fungal activity against drug-resistant Candida glabrata after 48 hrs by broth microdilution method; type: functional
Summary of the method: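 Clinical resistant C. glabrata isolate, stored frozen in glycerol and subcultured twice on Sabouraud dextrose agar. CLSI broth microdilution in RPMI 1640 (glutamine, no bicarbonate) buffered to pH 7.0 with MOPS. Inoculum from 24 h subcultures, final 0.5 to 2.5 x10^3 cfu/mL. DMSO-dissolved compounds in twofold dilutions, 35 C for 48 h. MIC is the lowest concentration giving complete visual growth inhibition; fluconazole reference read at about 80% inhibition.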

[10] = test system: Candida albicans; assay: Antibiofilm activity against Candida albicans SC5314 after 24 hrs by turbidity assay; type: functional
Summary of the method: (§3)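 Biofilms were grown on Calgary device pegs from a 10^6 cfu/mL inoculum for 24 h at 37 °C. Pegs were rinsed in saline, then challenged with twofold dilutions for 24 h at 35 °C. Biofilm was recovered by 5 min sonication into RPMI 1640 with 2% glucose and incubated overnight. OD was read at 550 nm plus visual turbidity. MBEC was the lowest concentration preventing regrowth. MBIC was the minimum concentration preventing initial biofilm formation, judged by visual turbidity.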

[11] = test system: Candida albicans; assay: Antibiofilm activity against Candida albicans SC5314 after 24 hrs by spectrophotometric method; type: functional; summary of the method: as §3

| Structure (SMILES) | MIC [1] [µg/mL] | MIC [2] [µg/mL] | MIC [3] [µg/mL] | MIC [4] [µg/mL] | MIC [5] [µg/mL] | MIC [6] [µg/mL] | MIC [7] [µg/mL] | viability at 48 h [8] [%] | MIC [9] [µg/mL] | MBIC [10] [µg/mL] | MBEC [11] [µg/mL] |
| --- | --- | --- | --- | --- | --- | --- | --- | --- | --- | --- | --- |
| OC(Cn1ccnc1)c1ccccc1 (configuration not stated) | 512 (≈ 2720 µM) | 512 (≈ 2720 µM) | 256 (≈ 1360 µM) | 512 (≈ 2720 µM) | 1020 (≈ 5440 µM) | 256 (≈ 1360 µM) | 256 (≈ 1360 µM) |  |  |  |  |
| OC(Cn1ccnc1)c1ccc(Cl)cc1 (configuration not stated) | 256 (≈ 1150 µM) | 256 (≈ 1150 µM) | 128 (≈ 575 µM) | 128 (≈ 575 µM) | 64 (≈ 287 µM) | 128 (≈ 575 µM) | 256 (≈ 1150 µM) |  |  |  |  |
| CC(=O)OC(Cn1ccnc1)c1ccccc1.Cl (configuration not stated) | 512 | 256 | 64 | 256 | 1020 | 128 | 128 |  |  |  |  |
| Cl.O=C(Cc1ccccc1)OC(Cn1ccnc1)c1ccc(Cl)cc1 (configuration not stated) | 256 | 256 | 2 | 256 | 16 | 0.5 | 4 | 70 to 80 | 4 |  |  |
| Cl.O=C(OC(Cn1ccnc1)c1ccc(Cl)cc1)c1ccc(-c2ccccc2)cc1 (configuration not stated) | 512 | 256 | 0.25 | 256 | 512 | 0.25 | 4 | 70 to 80 | 4 | 4 | 512 |
| CCCC(CCC)C(=O)OC(Cn1ccnc1)c1ccc(Cl)cc1.Cl (configuration not stated) | 512 | 256 | 64 | 32 | 1020 | 128 | 64 |  |  |  |  |
| CC(=O)CCC(=O)OC(Cn1ccnc1)c1ccc(Cl)cc1.Cl (configuration not stated) | 512 | 256 | 16 | 256 | 512 | 64 | 32 |  |  |  |  |
| Cl.O=C(Cc1ccccc1)OC(Cn1ccnc1)c1ccccc1 (configuration not stated) | 512 | 128 | 32 | 64 | 128 | 64 | 128 |  |  |  |  |
| CCCCC(=O)OC(Cn1ccnc1)c1ccc(Cl)cc1.Cl (configuration not stated) | 512 | 256 | 0.5 | 128 | 32 | 0.5 | 8 | 70 to 80 | 0.25 | 8 | 1024 |
| CC(=O)CCC(=O)OC(Cn1ccnc1)c1ccccc1.Cl (configuration not stated) | 512 | 256 | 256 | 128 | 512 | 256 | 256 |  |  |  |  |
| CCC(=O)OC(Cn1ccnc1)c1ccccc1.Cl (configuration not stated) | 512 | 256 | 8 | 128 | 1020 | 64 | 32 |  |  |  |  |
| Cl.O=C(CCC(=O)c1ccccc1)OC(Cn1ccnc1)c1ccccc1 (configuration not stated) | 512 | 256 | 32 | 64 | 128 | 16 | 128 |  |  |  |  |
| C/C=C/C=C/C(=O)OC(Cn1ccnc1)c1ccccc1.Cl (configuration not stated) | 512 | 256 | 8 | 64 | 512 | 32 | 32 |  |  |  |  |
| Cl.O=C(CCC(=O)c1ccccc1)OC(Cn1ccnc1)c1ccc(Cl)cc1 (configuration not stated) | 256 | 256 | 4 | 256 | 8 | 4 | 16 | 70 to 80 | 32 |  |  |
| CCCC(=O)OC(Cn1ccnc1)c1ccccc1.Cl (configuration not stated) | 512 | 256 | 16 | 128 | 512 | 64 | 32 |  |  |  |  |
